Assay outcomes as filed in PubChem.
Compounds with a hit are over-represented: about 3.5% of the library has one in this group of screens.
MrgX1 antagonist = antagonists of human MrgX1 receptor, primary screen, HEK293 cells, Fluo-4 calcium flux. Mas-related G-protein coupled receptor member X1 (Homo sapiens), Q96LB2. BAM8-22 antagonism; stronger effect = lower value. B-score at 10 µM. actives 1.3% (n = 310,000). AID 588676, 2011;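 active = calcium-response B-score plate-corrected more than 3 library SD below zero, starting fluorescence within 5 deviations, no agonist response on first addition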;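 also: peak minus trough fluorescence over baseline after final BAM8-22 challenge near maximal dose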
Target sequence (Q96LB2 whole entry, looked up): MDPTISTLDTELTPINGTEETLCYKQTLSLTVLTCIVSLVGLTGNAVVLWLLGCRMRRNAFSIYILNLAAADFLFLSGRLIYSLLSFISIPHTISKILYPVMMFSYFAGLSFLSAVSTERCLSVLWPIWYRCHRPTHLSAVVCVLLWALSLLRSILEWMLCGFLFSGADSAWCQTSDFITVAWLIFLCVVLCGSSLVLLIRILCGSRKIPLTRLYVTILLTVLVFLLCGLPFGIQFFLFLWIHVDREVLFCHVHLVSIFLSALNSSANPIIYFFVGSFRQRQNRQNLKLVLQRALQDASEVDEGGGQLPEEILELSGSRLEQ
MrgX1 agonist = agonists of human MrgX1 receptor, primary screen, HEK293 cells, Fluo-4 calcium flux; actives 0.44% (n = 310,000); Fluo-4 calcium fluorescence, agonist mode; stronger effect = higher value; Mas-related G-protein coupled receptor member X1 (Homo sapiens), Q96LB2; AID 588627, 2011; B-score at 10 µM;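 active = calcium response B-score plate-corrected fluorescence ratio at least 3 library SD, with starting fluorescence B-score inside 5 SD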
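Assay system: stable human MrgX1 HEK293 cell line. Quantity: 15,000 cells per well. Schedule: cells plated overnight, dye loaded 0.5 h 37 °C, 0.5 h room temperature. Detection: Fluo-4 NW calcium-flux fluorescence, kinetic read. Read-out basis: peak-minus-minimum fluorescence over baseline, converted to B scores. Control set: positive and negative control wells on each plate.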
MrgX1 allo act = positive allosteric modulators of MrgX1, primary screen, HEK293 cells, Fluo-4 calcium flux | Mas-related G-protein coupled receptor member X1 (Homo sapiens), Q96LB2 | FDSS; stronger effect = higher value | B-score at 10 µM | actives 0.63% (n = 310,000);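 active = plate-corrected calcium response at least 3 library SD above typical, normal starting fluorescence, not activating the receptor alone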;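 also: compound read alongside a low EC10 to EC30 dose of BAM8-22 agonist; peak minus trough fluorescence over baseline measured at the second addition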
RGS4 pot = RGS4 potentiators or activators, primary screen, cell-based, HEK293 M3R inducible RGS4, calcium flux. B-score at 10 µM. carbachol calcium flux Fluo4; stronger effect = lower value. AID 463111, 2010. actives 0.92% (n = 310,000);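 active = B-score of the integrated calcium signal more than 4 SD below the library mean, with starting fluorescence not abnormally high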;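 also: negative B-score means reduced calcium response which marks RGS4 activation or potentiation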
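Also added: carbachol at ECmax as muscarinic agonist stimulus; Assay system: HEK293 cells with stable M3R and inducible RGS4; Timing: overnight RGS4 induction, 30 min dye load 37 °C, 20 min compound RT; Measured by: Fluo4-AM (2 µM) calcium-flux fluorescence, kinetic read.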
RGS4 block = RGS4 inhibitors, primary screen, cell-based, HEK293 M3R inducible RGS4, calcium flux; Regulator of G-protein signaling 4 (Homo sapiens), P49798; actives 0.45% (n = 310,000); B-score at 10 µM; Fluo-4 calcium flux; stronger effect = higher value; triggered by carbachol at its EC20;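 active = B-score, a plate-corrected calcium signal, over three deviations above library mean, with baseline fluorescence within five deviations of library mean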;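 also: RGS4 expression induced by doxycycline in cells with stable M3 receptor; B-score is computed from the integrated fluorescence ratio over baseline after carbachol; higher B-score means a larger calcium signal and so more RGS4 inhibition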
Target sequence (P49798 whole entry, looked up): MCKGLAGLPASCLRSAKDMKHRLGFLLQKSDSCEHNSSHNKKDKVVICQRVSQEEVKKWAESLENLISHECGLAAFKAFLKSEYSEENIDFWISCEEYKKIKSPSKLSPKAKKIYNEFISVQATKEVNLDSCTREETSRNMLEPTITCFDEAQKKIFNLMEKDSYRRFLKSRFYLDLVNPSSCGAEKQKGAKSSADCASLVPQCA
Hits are given with their value.

Screening O=C1CC(=Nc2ccccc2)NN1c1ccccc1 returned MrgX1 antagonist inactive, MrgX1 agonist inactive, MrgX1 allo act 7.36, RGS4 pot inactive and RGS4 block inactive.
For CC(C)NCC(O)c1ccc(O)c(O)c1 (configuration not stated) the results were MrgX1 antagonist inactive, MrgX1 agonist 32.9, MrgX1 allo act inactive, RGS4 pot inactive and RGS4 block inactive.
`O=C(NCCc1ccccc1)C(c1cccs1)N(C(=O)c1csnn1)C1CC1` (configuration not stated) gave MrgX1 antagonist inactive, MrgX1 agonist inactive, MrgX1 allo act inactive, RGS4 pot inactive and RGS4 block inactive.
Screening Cc1ccc[n+](CC(=O)c2cc3ccccc3oc2=O)c1 returned MrgX1 antagonist inactive, MrgX1 agonist inactive, MrgX1 allo act inactive, RGS4 pot -9.9 and RGS4 block inactive.
Screening Cn1c(=O)c(NCCO)c2c3c(cccc31)C(=O)c1ccccc1-2 returned MrgX1 antagonist inactive, MrgX1 agonist inactive, MrgX1 allo act inactive, RGS4 pot -12 and RGS4 block inactive.
Screening CCOC(=O)Nc1ccc2c(c1)N(C(=O)CCN(CC)CC)c1ccccc1CC2 returned MrgX1 antagonist inactive, MrgX1 agonist inactive, MrgX1 allo act inactive, RGS4 pot inactive and RGS4 block inactive.
C(=N\c1nc2ccccc2[nH]1)/c1cccs1 was read as MrgX1 antagonist inactive, MrgX1 agonist 30, MrgX1 allo act inactive, RGS4 pot inactive and RGS4 block inactive.
O=C(COc1cccnc1[N+](=O)[O-])Nc1cccc(S(=O)(=O)N2CCCCC2)c1 was read as MrgX1 antagonist inactive, MrgX1 agonist inactive, MrgX1 allo act inactive, RGS4 pot inactive and RGS4 block inactive.
For COc1ccccc1N/C(N)=N/c1nc(C)cc(C)n1 the results were MrgX1 antagonist inactive, MrgX1 agonist inactive, MrgX1 allo act inactive, RGS4 pot inactive and RGS4 block inactive.
`c1ccc(-c2oc3ncnc(NCCCn4ccnc4)c3c2-c2ccccc2)cc1` gave MrgX1 antagonist -5.4, MrgX1 agonist inactive, MrgX1 allo act inactive, RGS4 pot inactive and RGS4 block inactive.
Screening Cc1ccc(C)c(N2CCN(C(=O)C3CCN(c4nc(C)cc(C)n4)CC3)CC2)c1 returned MrgX1 antagonist inactive, MrgX1 agonist inactive, MrgX1 allo act inactive, RGS4 pot inactive and RGS4 block inactive.
For Cc1ccc(C(=O)N/N=C/c2ccc(OC(=O)c3ccccc3Cl)cc2)cn1 the results were MrgX1 antagonist inactive, MrgX1 agonist inactive, MrgX1 allo act inactive, RGS4 pot inactive and RGS4 block inactive.
Screening NC(Cc1c[nH]c2ccccc12)C(=O)NCc1ccccc1 (configuration not stated) returned MrgX1 antagonist inactive, MrgX1 agonist inactive, MrgX1 allo act inactive, RGS4 pot inactive and RGS4 block inactive.
COc1cccc(-c2cc(C(=O)N3CCN(c4ncccn4)CC3)c3ccccc3n2)c1 was read as MrgX1 antagonist inactive, MrgX1 agonist inactive, MrgX1 allo act inactive, RGS4 pot -7 and RGS4 block inactive.
Screening COc1cccc(-c2nc(CS(=O)(=O)c3ccccc3)no2)c1 returned MrgX1 antagonist inactive, MrgX1 agonist inactive, MrgX1 allo act inactive, RGS4 pot inactive and RGS4 block inactive.
Screening Cc1ccc(-n2nc3c(=O)n(CCCC(=O)NCc4ccccc4Cl)nc(C)c3c2C)cc1 returned MrgX1 antagonist -6.55, MrgX1 agonist inactive, MrgX1 allo act inactive, RGS4 pot inactive and RGS4 block inactive.
Cc1ccc(OCCCC(=O)NNC(=O)c2ccncc2)cc1 was read as MrgX1 antagonist inactive, MrgX1 agonist inactive, MrgX1 allo act inactive, RGS4 pot inactive and RGS4 block inactive.
For CC(=O)Nc1cccc(C(=O)/C=C/c2ccc(/C=C/C(=O)c3cccc(NC(C)=O)c3)cc2)c1 the results were MrgX1 antagonist inactive, MrgX1 agonist inactive, MrgX1 allo act inactive, RGS4 pot inactive and RGS4 block 4.75.
`Cc1ccccc1OCCNc1ccc(C(F)(F)F)cc1[N+](=O)[O-]` gave MrgX1 antagonist inactive, MrgX1 agonist inactive, MrgX1 allo act inactive, RGS4 pot inactive and RGS4 block inactive.
Screening Cc1cccc(C(=O)Nc2ccc(C(=O)/C=C/c3ccncc3)cc2)c1 returned MrgX1 antagonist inactive, MrgX1 agonist inactive, MrgX1 allo act 10.6, RGS4 pot inactive and RGS4 block inactive.
`CC(C)c1nc2sc3c(=S)nc[nH]c3c2c2c1CCC2` gave MrgX1 antagonist inactive, MrgX1 agonist inactive, MrgX1 allo act inactive, RGS4 pot inactive and RGS4 block inactive.
`Cc1ccc(S(=O)(=O)c2cc3c(=O)n4ccccc4nc3n(Cc3ccco3)c2=N)cc1C` gave MrgX1 antagonist inactive, MrgX1 agonist 31, MrgX1 allo act inactive, RGS4 pot inactive and RGS4 block inactive.
C#CCOCCOCCOCCNc1nc(N2CCN(C(=O)CCCCCCCCCCNC(=O)[C@H]([C@@H](C)CC)n3cc(CCCCCN)nn3)CC2)nc(N2CCN(C(=O)CCCCCCCCCCNC(=O)[C@@H]([C@H](C)CC)n3cc(CCCCCN)nn3)CC2)n1 was read as MrgX1 antagonist inactive, MrgX1 agonist 106 and MrgX1 allo act inactive.
Screening O=S(=O)(CCSc1ccccn1)c1nc2ccccc2s1 returned MrgX1 antagonist inactive, MrgX1 agonist 34, MrgX1 allo act inactive, RGS4 pot inactive and RGS4 block inactive.
For Cc1nnc2ccc(-c3cccc(NS(=O)(=O)c4ccccc4[N+](=O)[O-])c3)nn12 the results were MrgX1 antagonist inactive, MrgX1 agonist 29, MrgX1 allo act inactive, RGS4 pot inactive and RGS4 block inactive.
Screening CCOCCCNC(=O)C(c1ccccc1)N(Cc1ccc2c(c1)OCO2)C(=O)c1ccccc1O (configuration not stated) returned MrgX1 antagonist inactive, MrgX1 agonist inactive, MrgX1 allo act inactive, RGS4 pot inactive and RGS4 block inactive.
For O=C(/C=C/c1ccccc1Cl)c1ccc(O)cc1 the results were MrgX1 antagonist inactive, MrgX1 agonist inactive, MrgX1 allo act inactive, RGS4 pot inactive and RGS4 block inactive.
`Cc1ccc(CN2CCN(Cc3ccccc3)C(CCO)C2)s1` (configuration not stated) gave MrgX1 antagonist inactive, MrgX1 agonist inactive, MrgX1 allo act inactive, RGS4 pot inactive and RGS4 block inactive.
Screening COc1ccc(OC)c(/C=C2\N=C(c3ccccc3)OC2=O)c1 returned MrgX1 antagonist inactive, MrgX1 agonist inactive, MrgX1 allo act inactive, RGS4 pot -7.4 and RGS4 block inactive.
For C/C(=C\c1ccccc1)C(=O)N1CCN(c2cccc(C(F)(F)F)c2)CC1 the results were MrgX1 antagonist -4.9, MrgX1 agonist inactive, MrgX1 allo act inactive, RGS4 pot inactive and RGS4 block inactive.
